What all share (assay type): biochemical
Test [1] deals with T1, FLuc (Photinus pyralis luciferase) (Photinus pyralis, UniProt P08659). Briefly: luminescence inhibition, 1536-well CRC. The note with it: read-out: % inhibition at 57 μM (inactive).
For test [2], the target named is T2, RLuc (Renilla reniformis luciferase) (Renilla reniformis, UniProt P27652).
T2 sequence (P27652 1-311): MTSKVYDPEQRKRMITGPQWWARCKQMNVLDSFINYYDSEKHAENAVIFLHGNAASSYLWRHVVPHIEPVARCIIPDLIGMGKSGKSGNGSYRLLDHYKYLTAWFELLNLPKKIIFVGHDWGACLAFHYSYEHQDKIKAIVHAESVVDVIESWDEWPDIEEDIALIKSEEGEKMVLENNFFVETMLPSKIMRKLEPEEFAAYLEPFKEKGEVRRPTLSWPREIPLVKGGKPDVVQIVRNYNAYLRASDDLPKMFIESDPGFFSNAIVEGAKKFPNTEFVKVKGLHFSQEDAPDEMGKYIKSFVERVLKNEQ
Description: luminescence inhibition, 1536-well CRC. The method, boiled down: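 Renilla reniformis luciferase in 1536-well format with 5 μM coelenterazine as substrate. Luminescence is measured over a test-compound concentration series. IC50 is taken from the fitted concentration-response curve and given as mean ±SD of at least 4 determinations.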

Test [3] concerns the target T3, LmLuc (Luciola mingrelica luciferase) (Luciola mingrelica, UniProt Q26304).
T3 sequence (Q26304 1-548): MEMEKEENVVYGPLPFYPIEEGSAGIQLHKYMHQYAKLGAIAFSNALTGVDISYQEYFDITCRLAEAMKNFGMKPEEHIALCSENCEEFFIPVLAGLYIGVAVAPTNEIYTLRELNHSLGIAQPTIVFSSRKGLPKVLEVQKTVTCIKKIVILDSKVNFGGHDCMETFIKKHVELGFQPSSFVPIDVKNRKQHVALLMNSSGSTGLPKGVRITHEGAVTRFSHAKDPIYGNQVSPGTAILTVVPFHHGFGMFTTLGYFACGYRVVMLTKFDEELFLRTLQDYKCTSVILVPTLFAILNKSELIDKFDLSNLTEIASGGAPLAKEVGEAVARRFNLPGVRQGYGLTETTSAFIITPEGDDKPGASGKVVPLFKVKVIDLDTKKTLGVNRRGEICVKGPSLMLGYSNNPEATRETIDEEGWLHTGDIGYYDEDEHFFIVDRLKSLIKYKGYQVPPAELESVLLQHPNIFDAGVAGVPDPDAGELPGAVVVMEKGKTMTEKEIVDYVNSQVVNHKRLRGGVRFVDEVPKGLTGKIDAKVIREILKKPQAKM
Briefly: luminescence inhibition, 1536-well CRC. The note with it: read-out: % inhibition at 57 μM (inactive).

Test [4] has as its target T3, LmLuc (Luciola mingrelica luciferase). Description: luminescence inhibition, 1536-well CRC. In short, it runs like this:
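Luciola mingrelica luciferase at 5 nM final in 1536-well format, run by the same protocol as the Photinus enzyme with 10 μM D-luciferin and 10 μM ATP. Luminescence is read over a test-compound titration. IC50 comes from curve fitting and is given as mean ±SD of at least 4 determinations.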

The target in test [5] is T1, FLuc (Photinus pyralis luciferase). Description: luminescence inhibition, 1536-well CRC. The method, boiled down:
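Purified wild-type Photinus pyralis luciferase in 1536-well format, with 10 μM D-luciferin and 10 μM ATP as substrates. Luminescence is read across a concentration titration of test compound. IC50 comes from the fitted concentration-response curve and is given as mean ±SD of at least 4 determinations.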

The target of test [6] is T2, RLuc (Renilla reniformis luciferase). Description: luminescence inhibition, 1536-well CRC. Conditions: read-out: % inhibition at 57 μM (inactive).
The target in test [7] is T4, VLuc (Vibrio fischeri luciferase) (Aliivibrio fischeri, UniProt P19907).
T4 sequence (P19907 1-354): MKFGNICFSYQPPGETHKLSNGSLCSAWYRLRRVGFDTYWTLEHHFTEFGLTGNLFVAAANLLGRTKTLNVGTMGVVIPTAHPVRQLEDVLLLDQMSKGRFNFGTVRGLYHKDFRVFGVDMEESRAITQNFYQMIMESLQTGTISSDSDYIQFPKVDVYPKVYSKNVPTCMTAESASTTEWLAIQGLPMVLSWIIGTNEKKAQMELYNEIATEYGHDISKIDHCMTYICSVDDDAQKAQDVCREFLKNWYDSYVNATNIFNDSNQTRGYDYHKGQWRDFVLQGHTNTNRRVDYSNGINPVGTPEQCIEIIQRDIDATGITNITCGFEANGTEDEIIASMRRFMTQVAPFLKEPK
T4 sequence (P19908 1-326 partner): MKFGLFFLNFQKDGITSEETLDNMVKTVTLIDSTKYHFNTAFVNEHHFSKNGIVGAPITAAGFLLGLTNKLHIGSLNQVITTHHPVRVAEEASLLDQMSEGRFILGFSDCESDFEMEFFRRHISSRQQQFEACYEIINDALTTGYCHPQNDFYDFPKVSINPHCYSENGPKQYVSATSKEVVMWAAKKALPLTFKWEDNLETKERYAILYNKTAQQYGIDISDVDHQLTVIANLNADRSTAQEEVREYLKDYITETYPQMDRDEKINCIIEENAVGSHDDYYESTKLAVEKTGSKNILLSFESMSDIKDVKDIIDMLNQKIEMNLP
Description: luminescence inhibition, 1536-well CRC, FMN reductase-coupled. The note with it: read-out: VLuc; 0.1 M sodium phosphate pH 7.0, 0.005% decanal, 0.1 mM NADH, 2 μM FMN, 0.1% BSA; partially purified enzyme.

The mark [8] stands for this setting: read-out: LmLuc, 10 μM D-luciferin and ATP, 5 nM enzyme.
Setting [9] is: read-out: FLuc, 10 μM D-luciferin and ATP.

Inhibition and IC50 data for eight compounds are collected here from article PMC3225805 (Chemistry & biology, 2011).

Like-named read-outs stand apart in the source and are kept apart here.

T1 sequence (P08659 whole entry): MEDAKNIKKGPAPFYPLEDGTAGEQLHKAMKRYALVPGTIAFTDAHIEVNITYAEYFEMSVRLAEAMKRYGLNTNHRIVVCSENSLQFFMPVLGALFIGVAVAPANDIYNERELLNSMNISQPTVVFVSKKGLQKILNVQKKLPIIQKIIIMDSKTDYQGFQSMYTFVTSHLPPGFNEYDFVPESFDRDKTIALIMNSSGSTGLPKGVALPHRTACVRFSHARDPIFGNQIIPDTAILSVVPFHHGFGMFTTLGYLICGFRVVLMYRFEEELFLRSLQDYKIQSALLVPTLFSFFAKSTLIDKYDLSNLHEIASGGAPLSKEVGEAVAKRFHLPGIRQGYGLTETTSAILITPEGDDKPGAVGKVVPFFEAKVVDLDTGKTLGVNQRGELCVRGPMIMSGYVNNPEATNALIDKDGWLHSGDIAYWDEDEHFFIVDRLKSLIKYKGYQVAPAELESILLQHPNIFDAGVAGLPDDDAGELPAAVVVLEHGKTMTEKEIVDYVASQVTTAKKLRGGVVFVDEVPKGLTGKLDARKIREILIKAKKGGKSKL

On to `COC(=O)[C@@]1(Cc2ccc(O)c(CC=C(C)C)c2)OC(=O)C(O)=C1c1ccc(O)cc1` [compound 10, butyrolactone I], for which the inhibition at 57 µM in test [1] and in test [3] was less than 20% each time. Moreover, the IC50 in test [2] was greater than 57 µM.
On to `O=C1O/C(=C\c2ccc(O)cc2)C(O)=C1c1ccc(O)cc1` [compound 1, aspulvinone E], for which the IC50 is 3.6 ± 1.1 µM in test [4], 1400 ± 1600 nM in test [5] and greater than 57 µM in test [7]. Besides, the inhibition at 57 µM in test [6] was less than 20%.
In the case of aspulvinone F [compound 2], the IC50 is 2.5 ± 0.5 µM in test [4] (setting [8]); 3600 ± 1500 nM in test [5] (setting [9]); greater than 57 µM in test [2] (read-out: Ultra, 5 μM coelenterazine).
With `COC(=O)[C@]1(Cc2ccc(O)c(CC3OC3(C)C)c2)OC(=O)C(O)=C1c1ccc(O)cc1` (stereo partly drawn) [compound 11, butyrolactone III], the inhibition at 57 µM in test [1], in test [6] and in test [3] was less than 20% each time.
As for `CC(C)(O)[C@H]1Cc2cc(/C=C3\OC(=O)C(c4ccc5c(c4)C[C@H](C(C)(C)O)O5)=C3O)ccc2O1` [compound 5, aspulvinone J-CR], the IC50 in test [4] (setting [8]) is 0.1 ± 0.03 µM; in test [2] (read-out: RLuc, 5 μM coelenterazine), greater than 57 µM; in test [7], 6.5 ± 3.3 µM.
Take benzofuran [compound 12]: the IC50 in test [4] (setting [8]) was 14.8 ± 2.8 µM; in test [5] (setting [9]), 18600 ± 8800 nM.
For the compound aspulvinone I-CR [compound 4], the IC50 in test [4] (setting [8]) came out at 0.5 ± 0.2 µM; in test [5] (setting [9]), 720 ± 400 nM; in test [7] it was 12 ± 2.3 µM.
For aspulvinone M-CR [compound 8] the same measures were 5.3 ± 5.9 µM, 1700 ± 1600 nM and 18 ± 8 µM.

For orientation: inhibition means how much of the control response was suppressed.
